# Assay results pooled from the literature.
# Compare with care: the assays were run in different laboratories.
# Target: Serine/threonine-protein kinase Sgk3 (SGK3, Homo sapiens, UniProt Q96BR1)
# Sequence (Q96BR1 1-496, as in one of the studies): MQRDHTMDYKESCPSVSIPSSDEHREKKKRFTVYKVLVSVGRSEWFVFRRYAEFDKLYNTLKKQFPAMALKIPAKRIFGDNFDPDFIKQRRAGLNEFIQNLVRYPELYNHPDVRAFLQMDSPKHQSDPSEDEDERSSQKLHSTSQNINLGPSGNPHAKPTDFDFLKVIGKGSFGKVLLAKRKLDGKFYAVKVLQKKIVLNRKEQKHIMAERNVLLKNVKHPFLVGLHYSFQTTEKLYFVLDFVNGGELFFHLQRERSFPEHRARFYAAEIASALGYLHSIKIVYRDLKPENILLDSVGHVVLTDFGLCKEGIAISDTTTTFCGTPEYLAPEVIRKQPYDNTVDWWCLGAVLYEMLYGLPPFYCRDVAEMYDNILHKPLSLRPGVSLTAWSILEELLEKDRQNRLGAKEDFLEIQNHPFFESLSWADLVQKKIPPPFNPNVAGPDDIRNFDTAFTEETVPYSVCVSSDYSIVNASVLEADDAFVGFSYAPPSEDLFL
SMILES,assay,setting,quantity,value
Cc1cc(O)c(-c2ccc([C@@H](C)CN(C)C)cc2)c2c1[nH]c(=O)c1sccc12,"enzyme activity, inhibitor",0.1 µM,inhibition,3.22%
CC(C)S(=O)(=O)c1ccc2nccc(Nc3ccc4sc(C5CCCC5)nc4c3)c2c1,"enzyme activity, inhibitor",1 µM,activity vs control,110%
C=CC(=O)N1CCC[C@@H](n2nc(-c3ccc(Oc4ccccc4)cc3)c3c(N)ncnc32)C1,"enzyme activity, inhibitor",1 µM,inhibition,9%
COc1ccc2[nH]c3c4[nH]c5ccc(OC)cc5c4c4c(c3c2c1)C(=O)NC4=O,binding,1 µM,remaining binding,8.1%
CO[C@@H]1[C@H](N(C)C(=O)c2ccccc2)C[C@H]2O[C@]1(C)n1c3ccccc3c3c4c(c5c6ccccc6n2c5c31)C(=O)NC4,"enzyme activity, inhibitor",1 µM,inhibition,43%
C#Cc1cc(-c2cc(Nc3nc(N[C@@H](C)c4ccc(F)cn4)ncc3Cl)n[nH]2)ccc1C=O,"enzyme activity, inhibitor",0.2 µM,inhibition,19.1%
C[C@H]1CC[C@H](n2c3cnccc3c3cnc(Nc4ccc5c(n4)CCN(C(=O)CO)C5)nc32)CC1,cell-free assay,1 µM,remaining signal,39%
CCCCC(=O)Nc1ccc(-c2ccc3ncn(CCC)c(=O)c3c2)cn1,"binding, competition with immobilised ligand",0.5 µM,remaining binding,97%
